For 13 compounds, IC50 and Activity results are on record in ChEMBL document CHEMBL1143721, “Bioactive polyketides from Peperomia duclouxii” (J Nat Prod, 2007).

One assay deals with HepG2. Nature of the assay: Growth inhibition of HepG2 cells. Type of assay: functional, cell-based. To be noted: Homo sapiens. An outline of the steps:
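HepG2 cells kept in D-MEM with 10% FBS and 80 µg/mL kanamycin. Growth inhibition measured, IC50 taken as the concentration giving 50% growth inhibition, reported in µg/mL.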

The test system of another assay is WI-38 VA13. Briefly: Growth inhibition of VA13 cells. Type of assay: functional, cell-based. To be noted: Homo sapiens. An outline of the steps: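 VA-13 malignant lung tumor cells kept in RITC 80-7 medium with 10% FBS and 80 µg/mL kanamycin. Growth inhibition measured, IC50 taken as the concentration giving 50% growth inhibition, reported in µg/mL.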
The subject of another assay is WI-38. Nature of the assay: Growth inhibition of WI38 cells. To be noted: Homo sapiens. Type of assay: functional, cell-based.
In assay [1] the test system is A549. Nature of the assay: Inhibition of TNF-alpha-stimulated ICAM1 expression in human A549 cells. Type of assay: functional, cell-based. An outline of the steps:
(§1)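 A549 human lung carcinoma cells grown in RPMI 1640 with heat-inactivated 10% FBS, penicillin G and streptomycin. ICAM-1 induced with recombinant IL-1α or TNF-α. Cell-surface ICAM-1 detected with mouse anti-human ICAM-1 antibody C167 and peroxidase-conjugated goat anti-mouse IgG. Viability checked in parallel by MTT assay.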

Assay [2] relates to A549. Briefly: Inhibition of IL-1-alpha-stimulated ICAM1 expression in human A549 cells. Type of assay: functional, cell-based. An outline of the steps:
as §1

For assay [3], the system named is MDR. Briefly: Effect on calcein accumulation in MDR 2780AD cells at 2.5 ug/mL relative to control. Type of assay: functional, Homo sapiens. An outline of the steps: (§2)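 Multidrug-resistant human ovarian cancer 2780AD (AD10) cells grown in RPMI-1640 with 10% FBS and 80 µg/mL kanamycin. Cells are exposed to test agent at 0.25, 2.5 and 25 µg/mL. Calcein formed from calcein AM by endogenous esterase is read as fluorescence per well, mean of triplicates. Results are given as % of untreated control, or relative to verapamil at the same concentration.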

Assay [4] concerns MDR. Briefly: Effect on calcein accumulation in MDR 2780AD cells at 25 ug/mL relative to control. Type of assay: functional, Homo sapiens. An outline of the steps: as §2
Assay [5] concerns MDR. Nature of the assay: Effect on calcein accumulation in MDR 2780AD cells at 2.5 ug/mL relative to verapamil. Type of assay: functional, Homo sapiens. An outline of the steps: as §2
The subject of assay [6] is MDR. Briefly: Effect on calcein accumulation in MDR 2780AD cells at 0.25 ug/mL relative to verapamil. Type of assay: functional, Homo sapiens. An outline of the steps:
as §2

Assay [7] deals with MDR. Briefly: Effect on calcein accumulation in MDR 2780AD cells at 0.25 ug/mL relative to control. Type of assay: functional, Homo sapiens. An outline of the steps:
as §2

For assay [8], the system named is MDR. Briefly: Effect on calcein accumulation in MDR 2780AD cells at 25 ug/mL relative to verapamil. Type of assay: functional, Homo sapiens. An outline of the steps:
as §2

≈ marks a conversion by molar mass, not a printed value. Where only a bound is given, the exact number is not on record here.

Turning to `CC(C)CNC(=O)/C=C/CCCCc1ccc2c(c1)OCO2` [PIPERCALLOSIDINE], the concentration for half-maximal inhibition (IC50) in the assay with HepG2, in the assay with WI-38 VA13 and in the assay on WI-38 was above 20 µg/mL throughout.

Regarding `COc1cc(/C=C/C(=O)NCCc2ccc(O)c(O)c2)ccc1O` [N-TRANS-FERULOYLDOPAMINE], the IC50 in the assay on HepG2, with WI-38 VA13 and in the assay with WI-38 was above 20 µg/mL each time.

As to `CC1(C)C[C@H](O)C[C@@]2(C)OC(=O)C=C12` [LOLIOLIDE], the IC50 in the assay with HepG2, in the assay on WI-38 VA13 and in the assay with WI-38 was above 20 µg/mL throughout.

Turning to `O=C(CCCCCCCCCCCCc1ccccc1)C1=C(O)CCC(O)C1=O` (stereo not given) [OLEIFERINONE], the IC50 in the assay with A549 [1] was determined as 22.9 µg/mL (≈ 57.2 µM); in the assay with HepG2, 9.2 µg/mL (≈ 23 µM); with A549 [2], 36.8 µg/mL (≈ 91.9 µM); in the assay on WI-38 VA13, 5.8 µg/mL (≈ 14.5 µM); in the assay on WI-38 it was 9.6 µg/mL (≈ 24 µM).

In the case of `CC(=O)O[C@H]1C(=O)[C@@]2(C)[C@H]([C@H](OC(=O)c3ccccc3)[C@]3(O)C[C@H](OC(=O)[C@H](O)[C@@H](NC(=O)c4ccccc4)c4ccccc4)C(C)=C1C3(C)C)[C@]1(OC(C)=O)CO[C@@H]1C[C@@H]2O` [PACLITAXEL], the half-maximal inhibitory concentration (IC50) in the assay with HepG2 is 0.69 µg/mL (≈ 0.808 µM); with WI-38, 0.05 µg/mL (≈ 0.0586 µM).

As for `O=C(CCCCCCCCCCCCc1ccc2c(c1)OCO2)C1=C(O)CCC(O)C1=O` (stereo not given), the results for the concentration for half-maximal inhibition (IC50) in the assay on A549 [1] and in the assay with A549 [2] were 27.2 µg/mL (≈ 61.2 µM) and 43.3 µg/mL (≈ 97.4 µM), respectively.

As to `COc1cc(/C=C/C(=O)NCCc2ccc(O)c(OC)c2)ccc1O`, the half-maximal inhibitory concentration (IC50) in the assay on HepG2, in the assay on WI-38 VA13 and with WI-38 was above 20 µg/mL throughout.

Regarding `C=C(C)[C@@H]1CCC(=C)[C@H](O)CCC(=C)[C@@H](O)C1` [SINUGIBBERODIOL], the Activity with MDR [3] was 137%; in the assay on MDR [4], 160%; with MDR [5], 120%; with MDR [6], 100%; with MDR [7], 113%; in the assay with MDR [8], 116%.

As to `COc1cccc2c1C(=O)c1c(O)c3c(c(O)c1C2=O)C[C@@](O)(C(=O)CO)C[C@@H]3O[C@H]1C[C@H](N)[C@H](O)[C@H](C)O1` [DOXORUBICIN], the IC50 in the assay with HepG2 came out at 0.41 µg/mL (≈ 0.754 µM); with WI-38 VA13 it was 0.39 µg/mL (≈ 0.718 µM).

As to `COc1cc(/C=C/C(=O)NCCc2ccc(O)cc2)cc(OC)c1O` [TRANS-N-SINAPOYLTYRAMINE], the IC50 with HepG2, in the assay on WI-38 VA13 and in the assay with WI-38 was above 20 µg/mL in each case.

`O=C(CCCCCCCCCCCCCCc1ccc2c(c1)OCO2)C1=C(O)CCC(O)C1=O` (stereo not given) [SURINONE A]: the IC50 is 33.5 µg/mL (≈ 70.9 µM) with A549 [1]; 7.4 µg/mL (≈ 15.7 µM) in the assay on HepG2; 51.4 µg/mL (≈ 109 µM) with A549 [2]; 4.4 µg/mL (≈ 9.31 µM) in the assay with WI-38 VA13; 8.6 µg/mL (≈ 18.2 µM) with WI-38.

For the compound `COc1ccc(CCN(C)CCCC(C#N)(c2ccc(OC)c(OC)c2)C(C)C)cc1OC` (stereo not given), the results for the Activity in the assay on MDR [3], in the assay with MDR [4] and with MDR [7] were 114%, 138% and 114%, respectively.

Take `O=C1CCCC2=C1[C@H](O)C[C@H](CCCCCCCCCCCCc1ccc3c(c1)OCO3)O2`: the 50% inhibitory concentration (IC50) in the assay on A549 [1] is 48.8 µg/mL (≈ 107 µM); in the assay on HepG2, 18.2 µg/mL (≈ 39.9 µM); in the assay with A549 [2], 65.2 µg/mL (≈ 143 µM); in the assay with WI-38 VA13 it was above 20 µg/mL; in the assay on WI-38, above 20 µg/mL.
